Where a chain is given by its changes, count along the chain named.
Key:
Assay type in all cases: cell-based
mEAG1 channel [1] = target: T1, mEAG1 channel (Mus musculus, UniProt Q60603); experiment: Outside-out patch-clamp of mEAG1 channels expressed in Xenopus oocytes; details: 10 µM fisetin; outside-out patches; n = 4
T1 sequence (Q60603 1-989): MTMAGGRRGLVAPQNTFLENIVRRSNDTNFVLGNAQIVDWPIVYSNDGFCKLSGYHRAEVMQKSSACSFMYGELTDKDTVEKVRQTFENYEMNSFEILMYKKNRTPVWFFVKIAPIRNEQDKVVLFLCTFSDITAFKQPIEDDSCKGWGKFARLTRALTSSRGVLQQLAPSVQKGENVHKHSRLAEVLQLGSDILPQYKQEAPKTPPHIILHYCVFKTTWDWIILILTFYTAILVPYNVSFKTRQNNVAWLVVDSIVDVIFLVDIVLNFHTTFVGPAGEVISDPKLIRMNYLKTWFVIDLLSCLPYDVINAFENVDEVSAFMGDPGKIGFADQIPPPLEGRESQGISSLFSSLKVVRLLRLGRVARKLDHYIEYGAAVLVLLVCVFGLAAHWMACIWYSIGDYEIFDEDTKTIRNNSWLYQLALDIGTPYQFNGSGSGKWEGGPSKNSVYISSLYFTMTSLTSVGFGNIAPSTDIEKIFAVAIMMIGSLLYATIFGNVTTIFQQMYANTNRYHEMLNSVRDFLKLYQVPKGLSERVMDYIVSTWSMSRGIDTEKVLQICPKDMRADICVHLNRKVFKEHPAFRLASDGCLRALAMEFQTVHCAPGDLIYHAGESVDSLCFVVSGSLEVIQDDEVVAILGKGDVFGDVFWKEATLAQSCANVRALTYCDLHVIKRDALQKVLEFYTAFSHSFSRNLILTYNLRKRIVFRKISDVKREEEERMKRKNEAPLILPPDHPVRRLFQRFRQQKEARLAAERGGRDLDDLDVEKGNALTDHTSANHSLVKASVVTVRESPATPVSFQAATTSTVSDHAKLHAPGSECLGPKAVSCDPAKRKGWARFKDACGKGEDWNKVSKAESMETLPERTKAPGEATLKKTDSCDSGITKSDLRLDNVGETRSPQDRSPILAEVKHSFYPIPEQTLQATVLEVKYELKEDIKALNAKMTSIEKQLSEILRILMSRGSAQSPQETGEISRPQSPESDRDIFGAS
Procedure, shortened: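 Outside-out patches were excised from Xenopus oocytes expressing mouse EAG1. Bath and pipette solutions were 130 mM KCl, 10 mM HEPES, 0.2 mM EDTA, pH 7.2. Patches were exposed to 10 µM flavonoid. The shift in V1/2 was taken from Boltzmann fits of tail-current conductance–voltage relationships.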

mEAG1 Y699A channels = target: T2, mEAG1 Y699A channels (Mus musculus, UniProt Q60603, Y699A); experiment: Inside-out patch-clamp of intrinsic ligand mutant channels
T2 sequence (Q60603 1-989 Y699A): T1 sequence (Q60603 1-989) with Y699A
Procedure, shortened: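 mEAG1 mutant cRNA was injected into defolliculated Xenopus oocytes, and the vitelline membrane was removed. Inside-out patches were bathed in symmetric 130 mM KCl, 10 mM HEPES, 0.2 mM EDTA, pH 7.2, holding at −100 mV. Steps of 0.1 s from −140 to +50 mV (10-mV increments) were followed by −120 mV tails, without or with 30 µM flavonoid. Peak tails were normalized and Boltzmann-fitted. Deactivation time constant came from single-exponential fits of the −120 mV tail after +50 mV; two-tailed t test.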

mEAG1 channel [2] = target: T1, mEAG1 channel; experiment: Inside-out patch-clamp of wild-type mEAG1 channels expressed in Xenopus oocytes

In the case of `O=c1c(O)c(-c2ccc(O)c(O)c2)oc2cc(O)ccc12` [Fisetin, 2-(3,4-dihydroxyphenyl)-3,7-dihydroxychromen-4-one], the “shift of the conductance–voltage relationship” value (mEAG1 channel [1]) was −8.1 ± 2.3 mV, the “potentiation of mEAG1 Y699A channels” value (mEAG1 Y699A channels; 30 µM fisetin) was “did not potentiate” and the “time constant of deactivation” value (mEAG1 Y699A channels; with 30 µM fisetin, at −120 mV, 5.0 ± 0.4 ms without, n = 10, P = 0.06) was 6.4 ± 0.6 ms. For the same molecule, the “V1/2 of the conductance–voltage relationship” value (mEAG1 Y699A channels; with 30 µM fisetin, −54.9 ± 3.5 mV without, n = 10, P = 0.65) was −57.2 ± 3.6 mV, the “Hill coefficient, deactivation time constant versus fisetin plot” value (mEAG1 channel [2]) was 1.2 and the “Hill coefficient, ΔV1/2 versus fisetin plot” value (mEAG1 channel [2]) was 2.2. For the same molecule, the “effect on mEAG1 currents at high concentration” value (mEAG1 channel [2]; concentrations of 100 µM and higher) was “inhibited mEAG1 currents”, the “time constant of deactivation” value (mEAG1 channel [2]; with 30 µM fisetin, at −120 mV after step to +50 mV, 4.5 ± 0.8 ms without, n = 6) was 7.2 ± 1.0 ms and the “time constant of deactivation (single tail current of Fig. 3 C)” value (mEAG1 channel [2]; with 30 µM fisetin, tail current at −120 mV after step to 50 mV, 5.3 ms before) was 13.9 ms. For the same molecule, the “V1/2 of the conductance–voltage relationship” value (mEAG1 channel [2]; with 30 µM fisetin, −41.9 ± 4.1 mV without, n = 6) was −55.4 ± 3.7 mV.

— PMC3581696 (The Journal of General Physiology, 2013)
